Experimental data reported in ChEMBL document CHEMBL1155526, “Discovery of a potent, orally active 11beta-hydroxysteroid dehydrogenase type 1 inhibitor for clinical study: identification of (S)-2-((1S,2S,4R)-bicyclo[2.2.1]heptan-2-ylamino)-5-isopropyl-5-methylthiazol-4(5H)-one (AMG 221)” (J Med Chem, 2010).
Values belong to the compound of their own block, whether it stands above or below them. Calls of active or inactive are those of the source. The rule behind the calls is not given here.

What was measured:
[1] = Bioavailability in Beagle dog at 3 mg/kg, iv or 10 mg/kg, po; settings: in vivo
[2] = tested on: Mus musculus; assay: Ex vivo inhibition of 11beta-HSD1 in high fat diet-fed C57BL/6 mouse inguinal fat at 15 mg/kg, po measured at 4 hrs by ELISA; assay type: functional; settings: C57BL/6, 4 h
[3] = tested on: Mus musculus; assay: Antiobesity activity in po dosed diet-induced obese mouse assessed as decrease in body weight administered via gavage BID for 13 days measured after day 13; assay type: functional, organism-based
Outline: (§1)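 Male C57BL/6 mice on high-fat diet from 3 weeks of age for 12 weeks (DIO), grouped n = 11-12 by pretreatment glucose and body weight. Oral gavage 25 or 50 mg/kg b.i.d. (half dose morning, half afternoon) or vehicle (0.1% Tween-80, 0.5% CMC in water) for 13-14 days. Fed blood glucose by glucose meter, plasma insulin by radioimmunoassay, body weight at study end.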

[4] = target: Cytochrome P450 2D6 (Homo sapiens, UniProt P10635); assay: Inhibition of CYP2D6; assay type: ADME
Sequence of Cytochrome P450 2D6 (P10635 whole entry): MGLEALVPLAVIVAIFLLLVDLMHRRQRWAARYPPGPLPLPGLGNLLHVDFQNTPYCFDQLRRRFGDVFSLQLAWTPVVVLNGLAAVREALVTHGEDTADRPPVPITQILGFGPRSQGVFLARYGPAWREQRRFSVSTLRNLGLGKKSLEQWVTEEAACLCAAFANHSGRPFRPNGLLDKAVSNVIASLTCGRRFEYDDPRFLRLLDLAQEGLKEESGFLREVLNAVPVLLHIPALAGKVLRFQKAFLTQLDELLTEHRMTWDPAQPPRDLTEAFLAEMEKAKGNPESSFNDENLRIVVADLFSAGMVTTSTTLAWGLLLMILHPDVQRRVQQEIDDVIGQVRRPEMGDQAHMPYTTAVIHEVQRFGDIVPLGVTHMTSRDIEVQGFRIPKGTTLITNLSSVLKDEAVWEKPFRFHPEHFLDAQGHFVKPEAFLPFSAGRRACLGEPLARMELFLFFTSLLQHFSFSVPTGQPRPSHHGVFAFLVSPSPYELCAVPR

[5] = tested on: Mus musculus; assay: Antidiabetic activity in diet-induced obese mouse assessed as decrease in fed blood glucose level at 25 to 50 mg/kg, po administered via gavage BID for 13 days measured after day 13 by glucose tolerance test; assay type: functional, organism-based
Outline: as §1

[6] = Clearance in Sprague-Dawley rat at 2 mg/kg, iv or 10 mg/kg, po; settings: in vivo
[7] = Metabolic stability in liver microsomes; assay type: ADME, Microsome
[8] = tested on: Mus musculus; assay: Ex vivo inhibition of 11beta-HSD1 in high fat diet-fed C57BL/6 mouse inguinal fat at 50 mg/kg, po measured at 8 hrs by ELISA; assay type: functional; settings: C57BL/6, 8 h
[9] = target: T1, Glucocorticoid receptor (Homo sapiens, UniProt P04150); assay: Inhibition of glucocorticoid receptor
T1 sequence (P04150 whole entry): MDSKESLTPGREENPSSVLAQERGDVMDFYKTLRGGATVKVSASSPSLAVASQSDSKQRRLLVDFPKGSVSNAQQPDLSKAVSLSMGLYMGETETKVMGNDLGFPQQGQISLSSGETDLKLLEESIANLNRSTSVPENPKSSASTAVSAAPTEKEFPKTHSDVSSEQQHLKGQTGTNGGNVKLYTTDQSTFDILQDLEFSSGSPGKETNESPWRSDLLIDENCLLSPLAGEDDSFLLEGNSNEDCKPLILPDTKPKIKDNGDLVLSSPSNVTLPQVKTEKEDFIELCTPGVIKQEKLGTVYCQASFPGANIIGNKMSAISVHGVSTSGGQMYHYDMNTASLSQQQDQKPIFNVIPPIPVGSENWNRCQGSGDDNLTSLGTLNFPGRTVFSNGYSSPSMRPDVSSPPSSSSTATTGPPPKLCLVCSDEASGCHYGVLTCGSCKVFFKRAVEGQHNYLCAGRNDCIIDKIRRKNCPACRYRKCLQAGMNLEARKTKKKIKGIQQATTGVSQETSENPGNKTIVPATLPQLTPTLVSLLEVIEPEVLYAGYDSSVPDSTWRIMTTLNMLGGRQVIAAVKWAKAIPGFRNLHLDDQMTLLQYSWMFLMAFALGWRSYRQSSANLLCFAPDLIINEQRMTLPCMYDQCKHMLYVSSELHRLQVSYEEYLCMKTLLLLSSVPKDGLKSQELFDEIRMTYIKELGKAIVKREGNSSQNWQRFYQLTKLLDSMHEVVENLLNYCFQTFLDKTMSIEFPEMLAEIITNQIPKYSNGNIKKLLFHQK

[10] = Volume of distribution at steady state in cynomolgus monkey at 2 mg/kg, iv or 10 mg/kg, po; settings: in vivo, read-out: Vdss
[11] = Bioavailability in Sprague-Dawley rat at 2 mg/kg, iv or 10 mg/kg, po; settings: in vivo
[12] = Volume of distribution at steady state in Beagle dog at 3 mg/kg, iv or 10 mg/kg, po; settings: in vivo, read-out: Vdss
[13] = tested on: Mus musculus; assay: Ex vivo inhibition of 11beta-HSD1 in high fat diet-fed C57BL/6 mouse inguinal fat at 5 mg/kg, po measured at 4 hrs by ELISA; assay type: functional; settings: C57BL/6, 4 h
[14] = target: T2, 11-beta-hydroxysteroid dehydrogenase type 2 (Homo sapiens, UniProt P80365); assay: Inhibition of 11beta-HSD2
T2 sequence (P80365 whole entry): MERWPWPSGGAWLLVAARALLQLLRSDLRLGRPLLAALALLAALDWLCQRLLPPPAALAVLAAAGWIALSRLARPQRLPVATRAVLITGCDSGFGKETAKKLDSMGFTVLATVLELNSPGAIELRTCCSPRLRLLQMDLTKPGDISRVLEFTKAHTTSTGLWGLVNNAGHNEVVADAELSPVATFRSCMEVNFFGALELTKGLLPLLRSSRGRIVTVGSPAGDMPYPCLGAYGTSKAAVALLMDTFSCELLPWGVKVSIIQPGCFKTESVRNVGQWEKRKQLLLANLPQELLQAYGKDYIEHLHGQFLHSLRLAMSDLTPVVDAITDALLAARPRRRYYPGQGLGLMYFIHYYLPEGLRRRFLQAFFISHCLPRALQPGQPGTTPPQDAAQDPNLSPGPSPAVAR

[15] = Clearance in Beagle dog at 3 mg/kg, iv or 10 mg/kg, po; settings: in vivo
[16] = Bioavailability in CD1 mouse at 5 mg/kg, iv or 30 mg/kg, po; assay type: ADME, organism-based; settings: in vivo
Outline: (§2)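 iv: mouse 5, rat 2, dog 3, monkey 2 mg/kg in 10% dimethylacetamide/23% water/67% PEG 400. po: mouse 30, rat 10, monkey 10 mg/kg in 0.1% Tween-80/0.5% CMC in water; dog 10 mg/kg in the iv vehicle. Plasma sampled at various time points for drug levels. Half-life is terminal.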

[17] = Clearance in cynomolgus monkey at 2 mg/kg, iv or 10 mg/kg, po; settings: in vivo
[18] = Terminal half life in Sprague-Dawley rat at 2 mg/kg, iv or 10 mg/kg, po; settings: in vivo, read-out: beta t1/2 (converted)
[19] = target: Cytochrome P450 2C19 (Homo sapiens, UniProt P33261); assay: Inhibition of CYP2C19; assay type: ADME
Sequence of Cytochrome P450 2C19 (P33261 whole entry): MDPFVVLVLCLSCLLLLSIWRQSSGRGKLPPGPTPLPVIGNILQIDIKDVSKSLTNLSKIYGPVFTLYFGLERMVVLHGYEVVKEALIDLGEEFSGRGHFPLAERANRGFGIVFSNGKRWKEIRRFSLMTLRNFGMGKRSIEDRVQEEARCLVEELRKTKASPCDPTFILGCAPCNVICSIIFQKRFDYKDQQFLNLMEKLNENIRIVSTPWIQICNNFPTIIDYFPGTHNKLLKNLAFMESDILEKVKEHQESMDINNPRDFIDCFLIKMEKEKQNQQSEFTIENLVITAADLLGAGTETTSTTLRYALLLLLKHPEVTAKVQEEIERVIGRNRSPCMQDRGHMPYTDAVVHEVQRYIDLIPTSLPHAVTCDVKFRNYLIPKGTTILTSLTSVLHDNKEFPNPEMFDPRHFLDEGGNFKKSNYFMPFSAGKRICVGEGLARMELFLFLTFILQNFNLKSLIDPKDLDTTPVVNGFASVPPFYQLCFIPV

[20] = target: Cytochrome P450 2C9 (Homo sapiens, UniProt P11712); assay: Inhibition of CYP2C9; assay type: ADME
Sequence of Cytochrome P450 2C9 (P11712 whole entry): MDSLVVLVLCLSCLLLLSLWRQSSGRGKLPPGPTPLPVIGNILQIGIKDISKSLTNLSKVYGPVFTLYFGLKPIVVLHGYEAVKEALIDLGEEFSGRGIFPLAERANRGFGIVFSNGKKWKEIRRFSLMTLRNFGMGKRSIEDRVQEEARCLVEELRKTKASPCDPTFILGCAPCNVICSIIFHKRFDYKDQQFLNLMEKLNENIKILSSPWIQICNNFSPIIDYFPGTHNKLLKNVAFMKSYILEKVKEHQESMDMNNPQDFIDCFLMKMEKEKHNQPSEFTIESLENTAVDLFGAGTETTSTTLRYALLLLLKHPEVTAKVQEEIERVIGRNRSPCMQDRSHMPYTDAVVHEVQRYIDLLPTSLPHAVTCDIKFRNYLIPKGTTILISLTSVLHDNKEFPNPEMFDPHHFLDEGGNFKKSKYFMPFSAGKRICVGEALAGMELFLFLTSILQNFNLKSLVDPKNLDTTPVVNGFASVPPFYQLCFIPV

[21] = tested on: Mus musculus; assay: Antidiabetic activity in diet-induced obese mouse assessed as mild improvement of glucose tolerance at 25 to 50 mg/kg, po BID for 13 days measured on day 14 after 12 hrs of fasting by glucose tolerance test
[22] = tested on: Mus musculus; assay: Antidiabetic activity in diet-induced obese mouse assessed as decrease in plasma insulin level at 25 to 50 mg/kg, po administered via gavage BID for 13 days measured after day 13 by glucose tolerance test; assay type: functional, organism-based
Outline: as §1

[23] = Clearance in CD1 mouse at 5 mg/kg, iv or 30 mg/kg, po; assay type: ADME, organism-based; settings: in vivo
Outline: as §2

[24] = Terminal half life in Beagle dog at 3 mg/kg, iv or 10 mg/kg, po; settings: in vivo, read-out: beta t1/2 (converted)
[25] = target: Cytochrome P450 3A4 (Homo sapiens, UniProt P08684); assay: Inhibition of CYP3A4; assay type: ADME
Sequence of Cytochrome P450 3A4 (P08684 whole entry): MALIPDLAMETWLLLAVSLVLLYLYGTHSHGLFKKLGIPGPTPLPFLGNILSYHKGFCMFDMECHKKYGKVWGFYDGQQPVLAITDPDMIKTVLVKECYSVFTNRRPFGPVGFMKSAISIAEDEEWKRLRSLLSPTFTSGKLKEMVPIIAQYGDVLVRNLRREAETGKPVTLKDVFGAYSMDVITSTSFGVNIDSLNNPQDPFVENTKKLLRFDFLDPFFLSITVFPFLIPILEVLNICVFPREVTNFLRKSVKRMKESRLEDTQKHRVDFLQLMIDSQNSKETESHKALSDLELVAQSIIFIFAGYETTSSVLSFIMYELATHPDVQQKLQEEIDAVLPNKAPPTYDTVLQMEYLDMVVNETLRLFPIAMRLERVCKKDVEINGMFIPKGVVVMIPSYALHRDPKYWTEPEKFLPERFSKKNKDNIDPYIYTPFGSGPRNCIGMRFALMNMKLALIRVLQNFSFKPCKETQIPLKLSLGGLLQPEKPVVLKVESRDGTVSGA

[26] = Terminal half life in CD1 mouse at 5 mg/kg, iv or 30 mg/kg, po; assay type: ADME, organism-based; settings: in vivo, read-out: beta t1/2 (converted)
Outline: as §2

[27] = Bioavailability in cynomolgus monkey at 2 mg/kg, iv or 10 mg/kg, po; settings: in vivo
[28] = tested on: Mus musculus; assay: Ex vivo inhibition of 11beta-HSD1 in high fat diet-fed C57BL/6 mouse inguinal fat at 15 mg/kg, po measured at 8 hrs by ELISA; assay type: functional; settings: C57BL/6, 8 h
[29] = tested on: Mus musculus; assay: Ex vivo inhibition of 11beta-HSD1 in high fat diet-fed C57BL/6 mouse inguinal fat at 5 mg/kg, po measured at 8 hrs by ELISA; assay type: functional; settings: C57BL/6, 8 h
[30] = target: T3, Cytochrome P450 1A2 (Homo sapiens, UniProt P05177); assay: Inhibition of CYP1A2; assay type: ADME
T3 sequence (P05177 whole entry): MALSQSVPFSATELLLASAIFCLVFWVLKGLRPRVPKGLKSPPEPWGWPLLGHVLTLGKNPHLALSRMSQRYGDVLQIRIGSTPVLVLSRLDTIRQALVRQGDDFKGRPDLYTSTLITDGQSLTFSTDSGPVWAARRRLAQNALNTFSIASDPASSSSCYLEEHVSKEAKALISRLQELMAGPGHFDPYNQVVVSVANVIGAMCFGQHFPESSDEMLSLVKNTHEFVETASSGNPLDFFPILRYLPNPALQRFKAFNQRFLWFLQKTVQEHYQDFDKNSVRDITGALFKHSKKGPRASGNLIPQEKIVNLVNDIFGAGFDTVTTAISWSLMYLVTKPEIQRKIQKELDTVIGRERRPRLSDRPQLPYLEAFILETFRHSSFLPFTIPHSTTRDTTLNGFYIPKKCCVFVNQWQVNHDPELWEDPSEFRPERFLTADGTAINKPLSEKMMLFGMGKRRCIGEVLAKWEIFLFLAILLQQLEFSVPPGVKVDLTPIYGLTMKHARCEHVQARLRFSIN

[31] = Volume of distribution at steady state in CD1 mouse at 5 mg/kg, iv or 30 mg/kg, po; assay type: ADME, organism-based; settings: in vivo, read-out: Vdss
Outline: as §2

[32] = tested on: Mus musculus; assay: Ex vivo inhibition of 11beta-HSD1 in high fat diet-fed C57BL/6 mouse inguinal fat at 50 mg/kg, po measured at 4 hrs by ELISA; assay type: functional; settings: C57BL/6, 4 h
[33] = Terminal half life in cynomolgus monkey at 2 mg/kg, iv or 10 mg/kg, po; settings: in vivo, read-out: beta t1/2 (converted)
[34] = tested on: Rattus norvegicus; assay: Metabolic epimerization in Sprague-Dawley rat assessed as formation of [R]-2-((1S,2S,4R)-bicyclo[2.2.1]heptan-2-ylamino)-5-5iospropylthiazol-4(5H)-one at 10 mg/kg up to 24 hrs by LC-MS/MS analysis; settings: in vivo
[35] = tested on: Rattus norvegicus; assay: Metabolic epimerization in Sprague-Dawley rat assessed as formation of [R]-2-((1S,2S,4R)-bicyclo[2.2.1]heptan-2-ylamino)-5-5iospropylthiazol-4(5H)-one at 10 mg/kg, po up to 24 hrs by LC-MS/MS analysis; assay type: ADME, organism-based; set-up: dose 10 mg/kg, route oral; settings: in vivo
Outline: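 Sprague-Dawley rats (n = 2/group) dosed orally at 10 mg/kg. Plasma taken predose and at intervals up to 24 h. Diastereomers separated by HPLC, quantified by positive-ion ESI MS/MS with single ion monitoring. AUC ratio of epimer to parent calculated.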

[36] = tested on: Mus musculus; assay: Antiobesity activity in diet-induced obese mouse assessed as decrease in body weight at 5 mg/kg administered QD via high fat-diet for 13 days measured after day 13; assay type: functional, organism-based; set-up: dose 5 mg/kg
Outline: (§3)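 DIO male C57BL/6 mice (12 weeks high-fat diet), n = 11-12 per group. Rosiglitazone given in the high-fat chow at ~5 mg/kg/day for 13 or 14 days. Fed blood glucose by glucose meter and plasma insulin by radioimmunoassay before and at end of treatment. Body weight taken at end of treatment.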

[37] = tested on: Mus musculus; assay: Antidiabetic activity in diet-induced obese mouse assessed as decrease in fed blood glucose level at 5 mg/kg administered QD via high fat-diet for 13 days measured after day 13 by glucose tolerance test; assay type: functional, organism-based; set-up: dose 5 mg/kg
Outline: as §3

[38] = tested on: Mus musculus; assay: Antidiabetic activity in diet-induced obese mouse assessed as decrease in plasma insulin level at 5 mg/kg administered QD via high fat-diet for 13 days measured after day 13 by glucose tolerance test; assay type: functional, organism-based; set-up: dose 5 mg/kg
Outline: as §3

[39] = tested on: Mus musculus; assay: Antidiabetic activity in diet-induced obese mouse assessed as improvement of glucose tolerance at 5 mg/kg, QD for 13 days measured on day 14 after 12 hrs of fasting by glucose tolerance test

- bioavailability [1]: 50%
- IC50 [4]: > 15 µM
- clearance [6]: 22.7 mL/min/kg
- Km [7]: > 100 µM
- IC50 [9]: > 10 µM
- Vd [10]: 0.98 L/kg
- bioavailability [11]: 34%
- Vd [12]: 1.02 L/kg
- IC50 [14]: > 10 µM
- clearance [15]: 15.7 mL/min/kg
- bioavailability [16]: 54%
- clearance [17]: 31.5 mL/min/kg
- half-life [18]: 41.5 h
- IC50 [19]: > 15 µM
- IC50 [20]: > 15 µM
- clearance [23]: 52.7 mL/min/kg
- half-life [24]: 8.1 h
- IC50 [25]: > 15 µM
- half-life [26]: 15.6 h
- bioavailability [27]: 7%
- IC50 [30]: > 15 µM
- Vd [31]: 1 L/kg
- half-life [33]: 0.6 h
SMILES: CC(C)[C@]1(C)SC(N[C@H]2C[C@@H]3CC[C@H]2C3)=NC1=O
- inhibition in vivo at 15 mg/kg [2]: 55%
- inhibition [3]: Dose-dependent effect
- inhibition [5]: Active
- inhibition in vivo at 50 mg/kg [8]: 39%
- inhibition in vivo at 5 mg/kg [13]: 33%
- Activity [21]: Active
- inhibition [22]: Active
- inhibition in vivo at 15 mg/kg [28]: 36%
- inhibition in vivo at 5 mg/kg [29]: 10%
- inhibition in vivo at 50 mg/kg [32]: 47%

- Activity [34]: 39%
- Activity [35]: 39%
SMILES: CC(C)[C@@H]1SC(N[C@H]2C[C@@H]3CC[C@H]2C3)=NC1=O

SMILES: CN(CCOc1ccc(CC2SC(=O)NC2=O)cc1)c1ccccn1 (centres undefined)
- inhibition [36]: inactive
- inhibition [37]: Active
- inhibition [38]: Active
- Activity [39]: inactive
